In ChEMBL document CHEMBL1134624, “Potent and selective ET-A antagonists. 1. Syntheses and structure-activity relationships of N-(6-(2-(aryloxy)ethoxy)-4-pyrimidinyl)sulfonamide derivatives” (J Med Chem, 2001):

Tests used:
Endothelin-1 receptor = target: T1, Endothelin-1 receptor (Sus scrofa, UniProt Q29010); test: In vitro inhibition of [125I]ET1 binding to Endothelin A receptor in porcine aortic membrane from endothelial cells; format: cell membranes; conditions: in the assay text read “with endothelium removed” for “from endothelial cells”
T1 sequence (Q29010 whole entry): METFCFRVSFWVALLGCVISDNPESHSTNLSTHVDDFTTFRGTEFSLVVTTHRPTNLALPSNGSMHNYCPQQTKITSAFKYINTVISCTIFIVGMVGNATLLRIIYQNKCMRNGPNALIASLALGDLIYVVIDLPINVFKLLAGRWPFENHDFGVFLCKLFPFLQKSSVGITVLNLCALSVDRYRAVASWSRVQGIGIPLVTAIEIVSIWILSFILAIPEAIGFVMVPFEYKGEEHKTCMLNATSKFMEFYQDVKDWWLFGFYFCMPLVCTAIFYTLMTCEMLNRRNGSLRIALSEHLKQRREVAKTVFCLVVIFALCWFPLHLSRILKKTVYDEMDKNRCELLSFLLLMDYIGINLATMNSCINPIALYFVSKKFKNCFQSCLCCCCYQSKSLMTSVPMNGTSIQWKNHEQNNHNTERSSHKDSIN
In short: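 Endothelium-free porcine aorta homogenized in 10 mM MOPS (pH 7.4) with 20% sucrose. Membranes spun 1000g 15 min, then supernatant 90000g 45 min, and resuspended in 5 mM HEPES-Tris. Incubated with 20 pM final 125I-ET-1 and graded compound concentrations in 50 mM Tris-HCl pH 7.4, 0.1% BSA, protease inhibitors, EDTA, 2 h at 25 °C. Filtered, washed, gamma-counted.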

[1] = target: T2, Endothelin receptor type B (Homo sapiens, UniProt P24530); test: In vitro for specific binding of [125I]ET1 to GHcell expressed in Endothelin B receptor
T2 sequence (P24530 whole entry): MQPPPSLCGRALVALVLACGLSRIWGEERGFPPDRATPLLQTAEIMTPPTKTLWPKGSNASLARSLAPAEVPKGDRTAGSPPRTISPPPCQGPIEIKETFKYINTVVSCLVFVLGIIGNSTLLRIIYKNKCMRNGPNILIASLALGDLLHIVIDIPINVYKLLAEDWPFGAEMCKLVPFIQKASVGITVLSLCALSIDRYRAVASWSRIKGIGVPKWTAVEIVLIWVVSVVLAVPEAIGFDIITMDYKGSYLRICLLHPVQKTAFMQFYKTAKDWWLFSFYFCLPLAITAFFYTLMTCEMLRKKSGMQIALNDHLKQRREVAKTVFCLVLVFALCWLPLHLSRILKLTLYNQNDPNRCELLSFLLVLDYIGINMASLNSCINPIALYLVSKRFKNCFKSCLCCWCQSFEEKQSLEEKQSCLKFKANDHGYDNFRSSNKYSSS

SMILES | IC50 (Endothelin-1 receptor) | IC50 [1]
CSc1cnc(OCCOc2ncnc(NS(=O)(=O)c3ccc(C(C)(C)C)cc3)c2-c2ccco2)nc1 | 2.9 nM | –
COc1cccc(Oc2c(NS(=O)(=O)c3ccc(C(C)(C)C)cc3)ncnc2OCCOc2cccnn2)c1 | 51.4 nM | –
COc1cccc(Oc2c(NS(=O)(=O)c3ccc(C(C)(C)C)cc3)ncnc2OCCOc2nccc(OC)n2)c1 | > 100 nM | –
COc1cccc(Oc2c(NS(=O)(=O)c3ccc(C(C)(C)C)cc3)ncnc2OCCOc2ccncn2)c1 | 1.2 nM | –
COc1cccc(Oc2c(NS(=O)(=O)c3ccc(C(C)(C)C)cc3)ncnc2OCCOc2ncc(Cl)cn2)c1 | 0.059 nM | –
COc1cccc(Oc2c(NS(=O)(=O)c3ccc(C(C)(C)C)cc3)ncnc2OCCCc2ncccn2)c1 | > 100 nM | –
COc1cccc(Oc2c(NS(=O)(=O)c3ccc(C(C)(C)C)cc3)ncnc2OCCOc2ncc(Br)cn2)c1 | 0.051 nM | –
CSc1cnc(OCCOc2ncnc(NS(=O)(=O)c3ccc(C(C)(C)C)cc3)c2-c2cccs2)nc1 | 0.89 nM | –
COc1cccc(Oc2c(NS(=O)(=O)c3ccc(C(C)(C)C)cc3)ncnc2OCCOc2ncccn2)c1 | 1.9 nM | –
COc1ccccc1Oc1c(NS(=O)(=O)c2ccc(C(C)(C)C)cc2)ncnc1OCCOc1ncc(SC)cn1 | 0.37 nM | –
COc1ccc(-c2c(NS(=O)(=O)c3ccc(C(C)(C)C)cc3)ncnc2OCCOc2ncc(SC)cn2)cc1OC | 0.0085 nM | –
COc1cccc(Oc2c(NS(=O)(=O)c3ccc(C(C)(C)C)cc3)ncnc2OCCOc2ncc(C)cn2)c1 | 0.86 nM | –
CSc1cnc(OCCOc2ncnc(NS(=O)(=O)c3ccc(C(C)(C)C)cc3)c2-c2ccc(C)s2)nc1 | 0.16 nM | –
COc1cccc(Oc2c(NS(=O)(=O)c3ccc(C(C)(C)C)cc3)ncnc2SCCOc2ncccn2)c1 | 25.8 nM | –
COc1cccc(Oc2c(NS(=O)(=O)c3ccc(C(C)(C)C)cc3)ncnc2OCCOCc2ccccc2)c1 | 170 nM | –
CSc1cnc(OCCOc2ncnc(NS(=O)(=O)c3ccc(C(C)(C)C)cc3)c2-c2ccc3c(c2)OCO3)nc1 | 0.0011 nM | –
COc1cccc(Oc2c(NS(=O)(=O)c3ccc(C(C)(C)C)cc3)ncnc2OCCOc2nccc(C)n2)c1 | 39.4 nM | –

SMILES | IC50 (Endothelin-1 receptor) | IC50 [1]
COCCOc1ncnc(NS(=O)(=O)c2ccc(C(C)(C)C)cc2)c1Oc1cccc(OC)c1 | 92 nM | –
COc1cccc(Oc2c(NS(=O)(=O)c3ccc(C(C)(C)C)cc3)ncnc2OCCOc2ccccn2)c1 | 8.8 nM | –
CSc1cnc(OCCOc2ncnc(NS(=O)(=O)c3ccc(C(C)(C)C)cc3)c2-c2ccncc2)nc1 | 9.9 nM | –
COc1cccc(Oc2c(NCCOc3ncccn3)ncnc2NS(=O)(=O)c2ccc(C(C)(C)C)cc2)c1 | 6.2 nM | –
COc1cccc(Oc2c(NS(=O)(=O)c3ccc(C(C)(C)C)cc3)ncnc2OCCOc2nccs2)c1 | 12 nM | –
COc1cccc(Oc2c(NS(=O)(=O)c3ccc(C(C)(C)C)cc3)ncnc2OCCOc2nccc3ccccc23)c1 | > 100 nM | –
COc1cnc(OCCOc2ncnc(NS(=O)(=O)c3ccc(C(C)(C)C)cc3)c2Oc2cccc(OC)c2)nc1 | 0.015 nM | –
CSc1cnc(OCCOc2ncnc(NS(=O)(=O)c3ccc(C(C)(C)C)cc3)c2-c2ccc(C(F)(F)F)cc2)nc1 | 0.0017 nM | –
COc1cccc(Oc2c(NS(=O)(=O)c3ccc(C(C)(C)C)cc3)ncnc2OCCCOc2ncc(C)cn2)c1 | 93.5 nM | –
COc1cccc(Oc2c(NS(=O)(=O)c3ccc(C(C)(C)C)cc3)ncnc2OCCOc2cnccn2)c1 | 24.5 nM | –
COc1cccc(Oc2c(NS(=O)(=O)c3ccc(C(C)(C)C)cc3)ncnc2OCCNc2ncccn2)c1 | > 100 nM | –
COc1cccc(Oc2c(NS(=O)(=O)c3ccc(C(C)(C)C)cc3)ncnc2OCCOc2ccccc2)c1 | 65 nM | –
COc1cccc(-c2c(NS(=O)(=O)c3ccc(C(C)(C)C)cc3)ncnc2OCCOc2ncc(SC)cn2)c1 | 0.028 nM | –
COc1cccc(Oc2c(NS(=O)(=O)c3ccc(C(C)(C)C)cc3)ncnc2OCCOc2cnc3ccccc3n2)c1 | 45.4 nM | –
Cc1ccc(-c2c(NS(=O)(=O)c3ccc(C(C)(C)C)cc3)ncnc2OCCO)cc1 | > 100 nM | –
COc1cccc(Oc2c(NS(=O)(=O)c3ccc(C(C)(C)C)cc3)ncnc2OCCOc2ccc3ccccc3n2)c1 | 15.2 nM | –

Continued, values first:

IC50 (Endothelin-1 receptor) | IC50 [1] | SMILES
22 nM | – | Cc1ccc(-c2c(NS(=O)(=O)c3cccc4ccccc34)ncnc2OCCOc2ncc(Br)cn2)cc1
0.0039 nM | – | COc1ccccc1Oc1c(NS(=O)(=O)c2ccc(C(C)(C)C)cc2)ncnc1OCCOc1ncc(Br)cn1
< 0.001 nM | – | CSc1cnc(OCCOc2ncnc(NS(=O)(=O)c3ccc(C(C)(C)C)cc3)c2-c2ccc(Cl)cc2)nc1
0.64 nM | – | COc1ccc(S(=O)(=O)Nc2ncnc(OCCOc3ncc(Br)cn3)c2-c2ccc(C)cc2)cc1OC
2.8 nM | – | Cc1ccc(-c2c(NS(=O)(=O)c3ccc(Br)cc3)ncnc2OCCOc2ncc(Br)cn2)cc1
3.1 nM | – | Cc1ccc(-c2c(NS(=O)(=O)c3cccs3)ncnc2OCCOc2ncc(Br)cn2)cc1
< 0.001 nM | – | Cc1ccc(-c2c(NS(=O)(=O)c3ccc(C(C)(C)C)cc3)ncnc2OCCOc2ncc(Br)cn2)cc1 [listing 1 of 2 here]
< 0.001 nM | – | Cc1ccc(-c2c(NS(=O)(=O)c3ccc(C(C)(C)C)cc3)ncnc2OCCOc2ncc(-c3ccco3)cn2)cc1 [listing 1 of 2 here]
– | 220 nM | CSc1cnc(OCCOc2ncnc(NS(=O)(=O)c3ccc(C(C)(C)C)cc3)c2-c2ccc(C)cc2)nc1 [listing 1 of 2 here]
1 nM | – | Cc1ccc(-c2c(NS(=O)(=O)c3ccc(I)cc3)ncnc2OCCOc2ncc(Br)cn2)cc1
< 0.001 nM | – | Cc1ccc(-c2c(NS(=O)(=O)c3ccc(C(C)(C)C)cc3)ncnc2OCCOc2ncc(-c3ccsc3)cn2)cc1
– | 7 nM | Cc1ccc(-c2c(NS(=O)(=O)c3ccc(C(C)(C)C)cc3)ncnc2OCCOc2ncc(-c3ccco3)cn2)cc1 [listing 2 of 2 here]
0.0017 nM | – | COc1cnc(OCCOc2ncnc(NS(=O)(=O)c3ccc(C(C)(C)C)cc3)c2-c2ccc(C)cc2)nc1 [listing 1 of 2 here]
– | 3.8 nM | Cc1ccc(-c2c(NS(=O)(=O)c3ccc(C(C)(C)C)cc3)ncnc2OCCOc2ncc(-c3cccs3)cn2)cc1 [listing 1 of 2 here]
< 0.001 nM | – | Cc1ccc(-c2c(NS(=O)(=O)c3ccc(C(C)(C)C)cc3)ncnc2OCCOc2ncc(-c3cccs3)cn2)cc1 [listing 2 of 2 here]
0.036 nM | – | Cc1ccc(-c2c(NS(=O)(=O)c3ccc(C(C)(C)C)cc3)ncnc2OCCOc2ncc(-c3ccccn3)cn2)cc1
0.11 nM | – | Cc1ccc(-c2c(NS(=O)(=O)c3ccc(C(C)(C)C)cc3)ncnc2OCCOc2ncccn2)cc1

IC50 (Endothelin-1 receptor) | IC50 [1] | SMILES
– | 240 nM | COc1cnc(OCCOc2ncnc(NS(=O)(=O)c3ccc(C(C)(C)C)cc3)c2-c2ccc(C)cc2)nc1 [listing 2 of 2 here]
1.4 nM | – | Cc1ccc(-c2c(NS(=O)(=O)c3ccc(C(F)(F)F)cc3)ncnc2OCCOc2ncc(Br)cn2)cc1
0.013 nM | – | CCc1ccc(-c2c(NS(=O)(=O)c3ccc(C(C)(C)C)cc3)ncnc2OCCOc2ncc(SC)cn2)cc1
< 0.001 nM | – | CCC(C)(C)c1ccc(S(=O)(=O)Nc2ncnc(OCCOc3ncc(Br)cn3)c2-c2ccc(C)cc2)cc1
0.018 nM | – | COc1ccccc1Sc1c(NS(=O)(=O)c2ccc(C(C)(C)C)cc2)ncnc1OCCOc1ncc(Br)cn1
< 0.001 nM | – | CSc1cnc(OCCOc2ncnc(NS(=O)(=O)c3ccc(C(C)(C)C)cc3)c2-c2ccc(C)cc2)nc1 [listing 2 of 2 here]
3.4 nM | – | Cc1ccc(-c2c(NS(=O)(=O)c3ccc(-c4ccccn4)s3)ncnc2OCCOc2ncc(Br)cn2)cc1
< 0.001 nM | – | Cc1ccc(-c2c(NS(=O)(=O)c3ccc(C(C)(C)C)cc3)ncnc2OCCOc2ncc(Cl)cn2)cc1 [listing 1 of 2 here]
– | 38 nM | Cc1ccc(-c2c(NS(=O)(=O)c3ccc(C(C)(C)C)cc3)ncnc2OCCOc2ncc(Br)cn2)cc1 [listing 2 of 2 here]
– | 28 nM | Cc1ccc(-c2c(NS(=O)(=O)c3ccc(C(C)(C)C)cc3)ncnc2OCCOc2ncc(Cl)cn2)cc1 [listing 2 of 2 here]
0.76 nM | – | COc1ccc(S(=O)(=O)Nc2ncnc(OCCOc3ncc(Br)cn3)c2-c2ccc(C)cc2)cc1
1 nM | – | Cc1ccc(-c2c(NS(=O)(=O)c3ccc4ccccc4c3)ncnc2OCCOc2ncc(Br)cn2)cc1
0.29 nM | – | CSc1cnc(OCCOc2ncnc(NS(=O)(=O)c3ccc(C(C)(C)C)cc3)c2-c2ccc3ccccc3c2)nc1
< 0.001 nM | – | COc1ccc(-c2c(NS(=O)(=O)c3ccc(C(C)(C)C)cc3)ncnc2OCCOc2ncc(SC)cn2)cc1
0.16 nM | – | Cc1ccc(-c2c(NS(=O)(=O)c3ccc(C(C)C)cc3)ncnc2OCCOc2ncc(Br)cn2)cc1
1.2 nM | – | CSc1cnc(OCCOc2ncnc(NS(=O)(=O)c3ccc(C(C)(C)C)cc3)c2-c2ccc(C(C)C)cc2)nc1
